The source made the active and inactive calls. No cut-off for these calls is given here.
How the values were obtained:
[1] = biological target: Bromodomain-containing protein 7 (Homo sapiens) (UniProt Q9NPI1); assay: Binding affinity to biotinylated BRD7 (unknown origin) expressed in Escherichia coli at 0.2 to 1 uM by Biolayer Interferometric analysis; conditions: dose 0.2-1 µM
Outline: (§1)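 Bromodomains carrying a BirA biotin ligase targeting sequence, coexpressed with BirA in bacteria to give homogeneous in vivo biotin labelling, checked by mass spectrometry. Biotinylated proteins probed by biolayer interferometry with compound at two concentrations, 0.2 and 1.0 μM.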

[2] = biological target: Protein polybromo-1 (Homo sapiens) (UniProt Q86U86); assay: Binding affinity to biotinylated PB1 bromodomain-4 (unknown origin) expressed in Escherichia coli at 0.2 to 1 uM by Biolayer Interferometric analysis; conditions: dose 0.2-1 µM; outline: as §1
[3] = biological target: Transcription intermediary factor 1-beta (Homo sapiens) (UniProt Q13263); assay: Binding affinity to biotinylated TRIM28 (unknown origin) expressed in Escherichia coli at 0.2 to 1 uM by Biolayer Interferometric analysis; conditions: dose 0.2-1 µM; outline: as §1
[4] = biological target: Peregrin (Homo sapiens) (UniProt P55201); assay: Binding affinity to biotinylated BRPF1 bromodomain-1 (unknown origin) expressed in Escherichia coli at 0.2 to 1 uM by Biolayer Interferometric analysis; conditions: dose 0.2-1 µM; outline: as §1
[5] = biological target: T1, SWI/SNF-related matrix-associated actin-dependent regulator of chromatin subfamily A member 4 (Homo sapiens, UniProt P51532); assay: Binding affinity to SMARCA4 in human HUT78 cell extract using GSK2801 affinity matrix by chemoproteomic competition binding assay; type: cell-free
[6] = biological target: Histone acetyltransferase KAT2A (Homo sapiens) (UniProt Q92830); assay: Binding affinity to biotinylated GCN5L2 (unknown origin) expressed in Escherichia coli at 0.2 to 1 uM by Biolayer Interferometric analysis; conditions: dose 0.2-1 µM; outline: as §1
[7] = biological target: Bromodomain-containing protein 1 (Homo sapiens) (UniProt O95696); assay: Binding affinity to biotinylated BRD1 (unknown origin) expressed in Escherichia coli at 0.2 to 1 uM by Biolayer Interferometric analysis; conditions: dose 0.2-1 µM; outline: as §1
[8] = biological target: Bromodomain and WD repeat-containing protein 1 (Homo sapiens) (UniProt Q9NSI6); assay: Binding affinity to biotinylated WDR9 (unknown origin) expressed in Escherichia coli at 0.2 to 1 uM by Biolayer Interferometric analysis; conditions: dose 0.2-1 µM; outline: as §1
[9] = biological target: ATPase family AAA domain-containing protein 2B (Homo sapiens) (UniProt Q9ULI0); assay: Binding affinity to biotinylated KIAA1240 (unknown origin) expressed in Escherichia coli at 0.2 to 1 uM by Biolayer Interferometric analysis; conditions: dose 0.2-1 µM; outline: as §1
[10] = biological target: Nucleosome-remodeling factor subunit BPTF (Homo sapiens) (UniProt Q12830); assay: Binding affinity to biotinylated FALZ (unknown origin) expressed in Escherichia coli at 0.2 to 1 uM by Biolayer Interferometric analysis; conditions: dose 0.2-1 µM; outline: as §1
[11] = biological target: SWI/SNF-related matrix-associated actin-dependent regulator of chromatin subfamily A member 2 (Homo sapiens, UniProt P51531); assay: Binding affinity to SMARCA2 in human HuT78 cell extract using GSK2801 affinity matrix by chemoproteomic competition binding assay; type: cell-free
[12] = biological target: ATPase family AAA domain-containing protein 2 (Homo sapiens) (UniProt Q6PL18); assay: Binding affinity to biotinylated ATAD2 (unknown origin) expressed in Escherichia coli at 0.2 to 1 uM by Biolayer Interferometric analysis; conditions: dose 0.2-1 µM; outline: as §1
[13] = biological target: Transcription initiation factor TFIID subunit 1 (Homo sapiens) (UniProt P21675); assay: Binding affinity to biotinylated TAF1 bromodomain-2 (unknown origin) expressed in Escherichia coli at 0.2 to 1 uM by Biolayer Interferometric analysis; conditions: dose 0.2-1 µM; outline: as §1
[14] = biological target: Transcription initiation factor TFIID subunit 1 (Homo sapiens) (UniProt P21675); assay: Binding affinity to biotinylated TAF1 bromodomain-1 (unknown origin) expressed in Escherichia coli at 0.2 to 1 uM by Biolayer Interferometric analysis; conditions: dose 0.2-1 µM; outline: as §1
[15] = biological target: Protein polybromo-1 (Homo sapiens) (UniProt Q86U86); assay: Binding affinity to biotinylated PB1 bromodomain-1 (unknown origin) expressed in Escherichia coli at 0.2 to 1 uM by Biolayer Interferometric analysis; conditions: dose 0.2-1 µM; outline: as §1
[16] = biological target: Transcription initiation factor TFIID subunit 1-like (Homo sapiens) (UniProt Q8IZX4); assay: Binding affinity to biotinylated TAF1L bromodomain-1 (unknown origin) expressed in Escherichia coli at 0.2 to 1 uM by Biolayer Interferometric analysis; conditions: dose 0.2-1 µM; outline: as §1
[17] = biological target: Bromodomain-containing protein 3 (Homo sapiens) (UniProt Q15059); assay: Binding affinity to biotinylated BRD3 bromodomain-2 (unknown origin) expressed in Escherichia coli at 0.2 to 1 uM by Biolayer Interferometric analysis; conditions: dose 0.2-1 µM; outline: as §1
[18] = biological target: Bromodomain and WD repeat-containing protein 3 (Homo sapiens) (UniProt Q6RI45); assay: Binding affinity to biotinylated BRWD3 bromodomain-2 (unknown origin) expressed in Escherichia coli at 0.2 to 1 uM by Biolayer Interferometric analysis; conditions: dose 0.2-1 µM; outline: as §1
[19] = biological target: Histone acetyltransferase p300 (Homo sapiens) (UniProt Q09472); assay: Binding affinity to biotinylated EP300 (unknown origin) expressed in Escherichia coli at 0.2 to 1 uM by Biolayer Interferometric analysis; conditions: dose 0.2-1 µM; outline: as §1
[20] = biological target: T1, SWI/SNF-related matrix-associated actin-dependent regulator of chromatin subfamily A member 4; assay: Binding affinity to biotinylated SMARCA4 (unknown origin) expressed in Escherichia coli at 0.2 to 1 uM by Biolayer Interferometric analysis; conditions: dose 0.2-1 µM; outline: as §1
[21] = biological target: T2, Bromodomain-containing protein 9 (Homo sapiens) (UniProt Q9H8M2); assay: Binding affinity to biotinylated BRD9 (unknown origin) expressed in Escherichia coli at 0.2 to 1 uM by Biolayer Interferometric analysis; conditions: dose 0.2-1 µM; outline: as §1
T2 sequence (whole entry): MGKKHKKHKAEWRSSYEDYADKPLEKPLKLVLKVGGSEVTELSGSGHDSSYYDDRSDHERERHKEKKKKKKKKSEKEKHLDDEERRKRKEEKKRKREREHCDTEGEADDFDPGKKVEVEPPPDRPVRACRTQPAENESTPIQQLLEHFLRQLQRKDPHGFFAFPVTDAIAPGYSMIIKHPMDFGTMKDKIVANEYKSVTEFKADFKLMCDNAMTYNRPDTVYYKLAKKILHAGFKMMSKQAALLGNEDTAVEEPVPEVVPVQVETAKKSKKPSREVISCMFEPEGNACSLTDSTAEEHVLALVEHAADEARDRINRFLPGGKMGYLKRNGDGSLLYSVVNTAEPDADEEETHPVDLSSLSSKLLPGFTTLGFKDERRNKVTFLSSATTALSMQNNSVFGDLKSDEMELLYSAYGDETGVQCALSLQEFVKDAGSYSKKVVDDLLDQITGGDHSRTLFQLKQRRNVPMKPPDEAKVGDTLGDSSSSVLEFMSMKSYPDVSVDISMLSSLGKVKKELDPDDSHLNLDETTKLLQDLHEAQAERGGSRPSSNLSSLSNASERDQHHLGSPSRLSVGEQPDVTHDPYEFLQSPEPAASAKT

[22] = biological target: Bromodomain-containing protein 3 (Homo sapiens) (UniProt Q15059); assay: Binding affinity to biotinylated BRD3 bromodomain-1 (unknown origin) expressed in Escherichia coli at 0.2 to 1 uM by Biolayer Interferometric analysis; conditions: dose 0.2-1 µM; outline: as §1

Bromodomain-containing protein 3 (Homo sapiens), sequence (Q15059 2-726 limits assumed): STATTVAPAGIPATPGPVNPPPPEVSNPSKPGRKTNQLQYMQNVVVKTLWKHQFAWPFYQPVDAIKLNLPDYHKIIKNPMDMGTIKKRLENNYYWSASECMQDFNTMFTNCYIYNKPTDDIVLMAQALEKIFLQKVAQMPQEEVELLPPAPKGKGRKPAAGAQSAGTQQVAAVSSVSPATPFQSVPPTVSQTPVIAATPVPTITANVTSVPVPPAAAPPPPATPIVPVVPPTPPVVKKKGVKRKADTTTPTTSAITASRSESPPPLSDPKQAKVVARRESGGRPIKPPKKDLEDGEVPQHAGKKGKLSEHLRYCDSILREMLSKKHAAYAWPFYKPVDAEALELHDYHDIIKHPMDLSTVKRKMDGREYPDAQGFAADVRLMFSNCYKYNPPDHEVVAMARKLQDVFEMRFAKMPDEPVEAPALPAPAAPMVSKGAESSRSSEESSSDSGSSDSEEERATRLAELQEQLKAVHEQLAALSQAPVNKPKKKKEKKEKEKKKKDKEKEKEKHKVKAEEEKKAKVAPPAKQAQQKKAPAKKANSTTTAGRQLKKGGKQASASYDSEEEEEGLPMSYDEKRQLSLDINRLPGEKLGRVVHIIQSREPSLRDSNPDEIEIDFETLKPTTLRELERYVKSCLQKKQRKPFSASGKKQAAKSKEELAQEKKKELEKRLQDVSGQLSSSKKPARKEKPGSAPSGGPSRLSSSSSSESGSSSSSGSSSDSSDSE
Transcription initiation factor TFIID subunit 1 (Homo sapiens), sequence (P21675 whole entry): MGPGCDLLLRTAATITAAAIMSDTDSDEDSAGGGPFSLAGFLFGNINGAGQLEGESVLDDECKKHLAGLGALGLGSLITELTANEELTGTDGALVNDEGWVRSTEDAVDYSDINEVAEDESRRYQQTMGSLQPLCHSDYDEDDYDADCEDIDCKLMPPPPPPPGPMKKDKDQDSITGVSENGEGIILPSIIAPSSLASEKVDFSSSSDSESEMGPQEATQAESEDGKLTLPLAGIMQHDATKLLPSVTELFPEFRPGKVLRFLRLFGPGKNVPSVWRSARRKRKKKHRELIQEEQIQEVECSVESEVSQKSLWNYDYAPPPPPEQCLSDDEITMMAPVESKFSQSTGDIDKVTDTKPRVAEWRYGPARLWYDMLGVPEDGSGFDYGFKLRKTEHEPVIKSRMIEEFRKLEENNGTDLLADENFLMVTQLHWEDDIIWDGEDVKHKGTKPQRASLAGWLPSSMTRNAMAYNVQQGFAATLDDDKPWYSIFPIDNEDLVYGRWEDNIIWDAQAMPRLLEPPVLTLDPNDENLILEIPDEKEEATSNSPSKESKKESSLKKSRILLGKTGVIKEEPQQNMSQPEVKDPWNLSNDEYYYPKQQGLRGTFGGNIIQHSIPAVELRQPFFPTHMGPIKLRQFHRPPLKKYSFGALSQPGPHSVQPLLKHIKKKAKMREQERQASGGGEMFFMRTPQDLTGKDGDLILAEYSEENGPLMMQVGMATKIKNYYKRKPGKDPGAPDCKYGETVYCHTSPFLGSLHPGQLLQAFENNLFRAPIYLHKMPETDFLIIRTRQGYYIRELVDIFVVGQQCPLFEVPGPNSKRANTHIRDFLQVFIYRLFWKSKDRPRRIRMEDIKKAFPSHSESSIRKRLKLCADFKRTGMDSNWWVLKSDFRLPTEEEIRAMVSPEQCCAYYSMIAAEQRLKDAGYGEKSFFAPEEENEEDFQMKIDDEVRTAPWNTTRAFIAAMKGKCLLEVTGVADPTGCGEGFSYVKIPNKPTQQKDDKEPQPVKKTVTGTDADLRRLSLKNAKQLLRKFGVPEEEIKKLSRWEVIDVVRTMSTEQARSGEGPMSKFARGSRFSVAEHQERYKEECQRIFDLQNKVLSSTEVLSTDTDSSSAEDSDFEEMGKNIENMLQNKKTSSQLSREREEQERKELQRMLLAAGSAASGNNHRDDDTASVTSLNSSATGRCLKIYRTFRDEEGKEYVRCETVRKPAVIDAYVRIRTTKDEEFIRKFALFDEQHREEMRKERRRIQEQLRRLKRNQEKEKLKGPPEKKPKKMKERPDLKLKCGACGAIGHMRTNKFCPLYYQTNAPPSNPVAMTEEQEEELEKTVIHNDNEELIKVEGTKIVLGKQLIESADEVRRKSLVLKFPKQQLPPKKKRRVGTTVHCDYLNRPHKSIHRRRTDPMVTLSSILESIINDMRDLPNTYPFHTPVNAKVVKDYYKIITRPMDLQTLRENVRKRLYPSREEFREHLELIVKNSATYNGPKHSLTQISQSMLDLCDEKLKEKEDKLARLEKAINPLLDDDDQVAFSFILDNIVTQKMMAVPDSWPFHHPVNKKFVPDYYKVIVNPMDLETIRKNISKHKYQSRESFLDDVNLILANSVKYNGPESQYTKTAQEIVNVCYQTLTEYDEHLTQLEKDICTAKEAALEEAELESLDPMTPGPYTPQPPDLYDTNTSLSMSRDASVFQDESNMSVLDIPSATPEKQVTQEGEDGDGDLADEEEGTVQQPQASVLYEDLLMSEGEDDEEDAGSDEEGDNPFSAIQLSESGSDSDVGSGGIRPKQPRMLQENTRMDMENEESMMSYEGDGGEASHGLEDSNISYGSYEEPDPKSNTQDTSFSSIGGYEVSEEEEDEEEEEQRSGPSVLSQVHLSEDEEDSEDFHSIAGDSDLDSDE
Protein polybromo-1 (Homo sapiens), sequence (Q86U86 whole entry): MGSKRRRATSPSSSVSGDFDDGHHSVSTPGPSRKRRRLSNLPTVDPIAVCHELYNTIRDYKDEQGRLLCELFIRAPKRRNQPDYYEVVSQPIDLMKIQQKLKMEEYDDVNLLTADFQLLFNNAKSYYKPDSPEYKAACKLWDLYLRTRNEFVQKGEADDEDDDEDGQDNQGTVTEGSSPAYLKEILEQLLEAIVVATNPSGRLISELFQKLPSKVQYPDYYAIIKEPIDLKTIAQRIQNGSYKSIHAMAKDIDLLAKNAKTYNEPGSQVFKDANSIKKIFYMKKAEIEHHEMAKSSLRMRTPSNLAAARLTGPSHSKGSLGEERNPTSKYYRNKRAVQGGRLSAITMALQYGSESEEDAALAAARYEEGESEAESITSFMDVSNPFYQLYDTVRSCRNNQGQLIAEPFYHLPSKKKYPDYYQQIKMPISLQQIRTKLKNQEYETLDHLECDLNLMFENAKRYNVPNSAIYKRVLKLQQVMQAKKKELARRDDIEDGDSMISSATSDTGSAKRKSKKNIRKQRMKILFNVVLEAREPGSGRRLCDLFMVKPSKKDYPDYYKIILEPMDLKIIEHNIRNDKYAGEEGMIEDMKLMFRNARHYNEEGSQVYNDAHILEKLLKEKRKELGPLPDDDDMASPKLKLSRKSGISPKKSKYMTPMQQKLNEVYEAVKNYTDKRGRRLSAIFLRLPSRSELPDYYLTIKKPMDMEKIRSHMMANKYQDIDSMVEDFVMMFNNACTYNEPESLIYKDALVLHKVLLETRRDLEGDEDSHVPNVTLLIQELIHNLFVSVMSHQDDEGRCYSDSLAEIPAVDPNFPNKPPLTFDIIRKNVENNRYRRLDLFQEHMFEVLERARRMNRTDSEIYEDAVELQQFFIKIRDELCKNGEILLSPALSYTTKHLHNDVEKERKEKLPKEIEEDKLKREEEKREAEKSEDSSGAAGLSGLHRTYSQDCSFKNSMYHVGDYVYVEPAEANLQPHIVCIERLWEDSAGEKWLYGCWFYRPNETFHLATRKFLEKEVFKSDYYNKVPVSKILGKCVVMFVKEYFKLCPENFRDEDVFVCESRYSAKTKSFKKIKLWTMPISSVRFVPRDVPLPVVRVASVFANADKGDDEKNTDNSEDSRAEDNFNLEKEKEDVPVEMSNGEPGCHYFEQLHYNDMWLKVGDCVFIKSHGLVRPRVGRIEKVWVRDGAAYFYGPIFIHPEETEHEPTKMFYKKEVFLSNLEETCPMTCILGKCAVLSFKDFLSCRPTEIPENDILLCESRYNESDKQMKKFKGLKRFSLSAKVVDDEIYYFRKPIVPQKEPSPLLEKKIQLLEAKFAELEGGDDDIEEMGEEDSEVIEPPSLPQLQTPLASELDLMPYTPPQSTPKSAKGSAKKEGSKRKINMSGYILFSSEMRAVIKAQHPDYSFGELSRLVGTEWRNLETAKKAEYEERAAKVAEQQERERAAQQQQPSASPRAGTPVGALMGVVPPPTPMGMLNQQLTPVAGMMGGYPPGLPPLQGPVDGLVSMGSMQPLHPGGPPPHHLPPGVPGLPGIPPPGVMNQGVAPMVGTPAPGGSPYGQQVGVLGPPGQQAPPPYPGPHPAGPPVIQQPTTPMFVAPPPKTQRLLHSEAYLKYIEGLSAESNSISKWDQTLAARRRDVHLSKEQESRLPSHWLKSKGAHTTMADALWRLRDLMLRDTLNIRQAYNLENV
Transcription intermediary factor 1-beta (Homo sapiens), sequence (Q13263 whole entry): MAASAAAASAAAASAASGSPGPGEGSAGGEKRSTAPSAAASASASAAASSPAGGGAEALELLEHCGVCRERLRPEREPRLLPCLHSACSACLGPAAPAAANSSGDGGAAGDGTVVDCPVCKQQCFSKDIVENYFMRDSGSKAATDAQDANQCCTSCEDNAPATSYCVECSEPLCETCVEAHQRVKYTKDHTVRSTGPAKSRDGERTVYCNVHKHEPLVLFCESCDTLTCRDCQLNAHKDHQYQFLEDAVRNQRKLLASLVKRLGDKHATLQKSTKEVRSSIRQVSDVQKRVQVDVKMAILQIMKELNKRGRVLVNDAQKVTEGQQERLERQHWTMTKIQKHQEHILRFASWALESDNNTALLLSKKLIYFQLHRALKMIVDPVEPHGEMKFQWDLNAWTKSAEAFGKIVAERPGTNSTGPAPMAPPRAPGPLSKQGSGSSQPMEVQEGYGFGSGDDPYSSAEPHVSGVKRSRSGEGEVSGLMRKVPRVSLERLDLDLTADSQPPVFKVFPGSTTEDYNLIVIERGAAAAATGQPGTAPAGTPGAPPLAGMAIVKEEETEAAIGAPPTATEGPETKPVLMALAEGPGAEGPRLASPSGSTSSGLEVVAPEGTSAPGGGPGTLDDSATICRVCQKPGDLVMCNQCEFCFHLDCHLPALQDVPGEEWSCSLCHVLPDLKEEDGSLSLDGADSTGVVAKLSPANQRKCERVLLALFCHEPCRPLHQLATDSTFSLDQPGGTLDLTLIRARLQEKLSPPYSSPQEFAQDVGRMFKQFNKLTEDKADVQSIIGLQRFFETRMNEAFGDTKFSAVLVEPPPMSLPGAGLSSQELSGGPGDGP

Activity [1]: inactive
Activity [2]: inactive
Activity [3]: inactive
Activity [4]: inactive
Kd [5]: 15.8 µM
Activity [6]: inactive
Activity [7]: inactive
Activity [8]: inactive
Activity [9]: inactive
Activity [10]: inactive
Kd [11]: 15.8 µM
Activity [12]: inactive
Activity [13]: inactive
Activity [14]: inactive
Activity [15]: inactive
Activity [16]: inactive
Activity [17]: inactive
Activity [18]: inactive
Activity [19]: inactive
Activity [20]: inactive
Activity [21]: Active
Activity [22]: inactive
SMILES: CCCOc1ccn2c(C(C)=O)cc(-c3cccc(OC)c3)c2c1

From ChEMBL document CHEMBL5712886, “Discovery and Characterization of GSK2801, a Selective Chemical Probe for the Bromodomains BAZ2A and BAZ2B” (J Med Chem, 2016)
